The source of these data is ChEMBL document CHEMBL3526048, “In vitro metabolism of rivoglitazone, a novel peroxisome proliferator-activated receptor γ agonist, in rat, monkey, and human liver microsomes and freshly isolated hepatocytes” (Drug Metab Dispos, 2011).

In data set [1] the target is T1, UDP-glucuronosyltransferase 1A3 (Homo sapiens, UniProt P35503).
T1 sequence (P35503 whole entry): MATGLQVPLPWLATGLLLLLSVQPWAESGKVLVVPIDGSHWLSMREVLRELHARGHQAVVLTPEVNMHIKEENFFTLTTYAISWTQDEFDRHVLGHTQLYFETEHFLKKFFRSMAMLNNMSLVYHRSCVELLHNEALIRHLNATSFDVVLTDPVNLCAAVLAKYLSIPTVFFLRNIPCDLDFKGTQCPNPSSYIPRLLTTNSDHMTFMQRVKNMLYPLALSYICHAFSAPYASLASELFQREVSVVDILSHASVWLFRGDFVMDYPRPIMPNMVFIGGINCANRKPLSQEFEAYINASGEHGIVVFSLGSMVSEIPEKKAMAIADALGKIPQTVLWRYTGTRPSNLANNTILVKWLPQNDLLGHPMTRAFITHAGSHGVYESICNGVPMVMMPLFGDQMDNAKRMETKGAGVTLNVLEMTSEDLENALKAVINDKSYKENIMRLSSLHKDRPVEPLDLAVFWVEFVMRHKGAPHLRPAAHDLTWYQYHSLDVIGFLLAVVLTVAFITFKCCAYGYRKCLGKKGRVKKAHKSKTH
Kind of data set: Activity of human UGT1A3 expressed in microsomes isolated from baculovirus infected insect cell assessed as enzyme-mediated compound formation treated with [14C]-rivoglitazone at 20 uM after 4 hrs by radio-HPLC/LC-MS/MS analysis in presence of NADPH-generating system/SAM. Type of data set: ADME.

The target of data set [2] is T2, UDP-glucuronosyltransferase 2B7 (Homo sapiens, UniProt P16662).
T2 sequence (P16662 whole entry): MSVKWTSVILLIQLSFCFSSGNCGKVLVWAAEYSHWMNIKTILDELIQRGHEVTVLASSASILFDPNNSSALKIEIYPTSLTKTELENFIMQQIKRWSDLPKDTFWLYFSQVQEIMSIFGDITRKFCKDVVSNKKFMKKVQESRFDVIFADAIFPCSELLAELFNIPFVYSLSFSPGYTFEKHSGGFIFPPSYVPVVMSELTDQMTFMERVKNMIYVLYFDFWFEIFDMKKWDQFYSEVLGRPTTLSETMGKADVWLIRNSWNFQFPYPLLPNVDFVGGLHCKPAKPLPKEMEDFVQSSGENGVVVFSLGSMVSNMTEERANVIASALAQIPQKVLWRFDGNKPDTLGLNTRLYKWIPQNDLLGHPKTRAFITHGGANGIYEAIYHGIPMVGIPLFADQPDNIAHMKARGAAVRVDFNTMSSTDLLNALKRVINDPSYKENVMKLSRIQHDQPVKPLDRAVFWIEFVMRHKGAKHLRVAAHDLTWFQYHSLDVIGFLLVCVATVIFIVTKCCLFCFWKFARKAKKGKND
Description: Activity of human UGT2B7 expressed in microsomes isolated from baculovirus infected insect cell assessed as enzyme-mediated compound formation treated with [14C]-rivoglitazone at 20 uM after 4 hrs by radio-HPLC/LC-MS/MS analysis in presence of NADPH-generating system/SAM. Format: ADME.

The nature of data set [3]: Drug level in cynomolgus monkey liver microsomes treated with [14C]-rivoglitazone at 20 uM after 4 hrs by radio-HPLC/LC-MS/MS analysis in presence of UDPGA and UDPGA/SAM. Type of data set: ADME, Macaca fascicularis. In short, it runs like this: (§1)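 Pooled male liver microsomes (1 mg/ml; rat from 94 Sprague-Dawley, monkey from 8 cynomolgus, human from 23 donors) were pretreated with alamethicin (50 μg/mg protein, 15 min, ice). Incubation with [¹⁴C]rivoglitazone (20 μM) in 100 mM Tris-HCl (pH 7.5), 10 mM MgCl₂, 5 mM UDPGA, with or without 2 mM SAM, 4 h at 37°C. Controls lacked UDPGA and SAM alone. Radio-HPLC and LC-MS analysis.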
A general note: Liver microsomes are vesicles of endoplasmic reticulum, rich in cytochrome P450 enzymes.

The test system of data set [4] is Liver microsome. Kind of data set: Drug level in Sprague-Dawley rat liver microsomes treated with [14C]-rivoglitazone at 20 uM after 4 hrs by radio-HPLC/LC-MS/MS analysis in presence of UDPGA and UDPGA/SAM. Type of data set: ADME. In short, it runs like this: as §1
Data set [5] relates to Liver microsome. Description: Drug level in human liver microsomes treated with [14C]-rivoglitazone at 20 uM after 4 hrs by radio-HPLC/LC-MS/MS analysis in presence of UDPGA and UDPGA/SAM. Format: ADME. In short, it runs like this:
as §1

Data set [6] concerns Hepatocyte. Kind of data set: Drug level in rat hepatocytes treated with [14C]-rivoglitazone at 30 uM after 3 hrs by radio-HPLC/LC-MS/MS analysis in presence of UDPGA and UDPGA/SAM. Type of data set: ADME, cell-based.
Data set [7] is described as follows: Drug level in monkey hepatocytes treated with [14C]-rivoglitazone at 30 uM after 3 hrs by radio-HPLC/LC-MS/MS analysis in presence of UDPGA and UDPGA/SAM. The note with it: cynomolgus monkey.
The nature of data set [8]: Retention time of the compound by LC-MS/MS analysis. Type of data set: physicochemical. The essentials: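 LC-MS/MS used a YMC-Pack ODS-A column (1.5 × 150 mm, 5 μm) at 30°C, 0.1 ml/min. Mobile phase was water and acetonitrile, each with 0.01% TFA. Gradient: 12→60% B over 30 min, →90% B over 5 min, hold 5 min. Detection was UV 220 nm with positive ESI Q-TOF (capillary 3300 V, cone 45 V), collision energy 20 eV and xenon as collision gas.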

Data set [9] relates to Hepatocyte. Description: Drug level in human hepatocytes treated with [14C]-rivoglitazone at 30 uM after 3 hrs by radio-HPLC/LC-MS/MS analysis in presence of UDPGA and UDPGA/SAM. Format: ADME, cell-based.
The test system of data set [10] is Hepatocyte. Description: Drug level in rat hepatocytes treated with [14C]-rivoglitazone at 30 uM after 3 hrs by radio-HPLC/LC-MS/MS analysis. Type of data set: ADME, cell-based.
For data set [11], the system named is Hepatocyte. Description: Drug level in human hepatocytes treated with [14C]-rivoglitazone at 30 uM after 3 hrs by radio-HPLC/LC-MS/MS analysis. Format: ADME, cell-based. The essentials:
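Freshly isolated hepatocytes were suspended in HBSS at 2×10^6 viable cells/ml; trypan-blue viability was rat 88%, monkey 91 and 94%, human 66, 73 and 81%. Donors were rat (7 weeks, 170 g) and two male cynomolgus monkeys. Cells were incubated with [¹⁴C]rivoglitazone (30 μM) for 3 h at 37°C under 95% O₂/5% CO₂. Acetonitrile stop, sonication, samples pooled per species, supernatant analysed by radio-HPLC and LC-MS.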

Data set [12] can be described thus: Drug level in monkey hepatocytes treated with [14C]-rivoglitazone at 30 uM after 3 hrs by radio-HPLC/LC-MS/MS analysis. As to conditions: cynomolgus monkey.
Data set [13] relates to Liver microsome. Description: Drug level in Sprague-Dawley rat liver microsomes treated with [14C]-rivoglitazone at 20 uM after 2 to 4 hrs by radio-HPLC/LC-MS/MS analysis in presence of NADPH-generating system/SAM and UDPGA/SAM. Type of data set: ADME.
Data set [14] can be described thus: Drug level in cynomolgus monkey liver microsomes treated with [14C]-rivoglitazone at 20 uM after 2 to 4 hrs by radio-HPLC/LC-MS/MS analysis in presence of NADPH-generating system/SAM and UDPGA/SAM. Format: ADME, Macaca fascicularis.
Data set [15] has as its system Liver microsome. Kind of data set: Drug level in human liver microsomes treated with [14C]-rivoglitazone at 20 uM after 2 to 4 hrs by radio-HPLC/LC-MS/MS analysis in presence of NADPH-generating system/SAM and UDPGA/SAM. Format: ADME.
Data set [16] deals with Hepatocyte (Macaca fascicularis). Kind of data set: Drug level in monkey hepatocytes treated with [14C]-rivoglitazone at 30 uM after 3 hrs by radio-HPLC/LC-MS/MS analysis in presence of NADPH-generating system/SAM. As to conditions: cynomolgus monkey.
Data set [17] in a line: Drug level in cynomolgus monkey liver microsomes treated with [14C]-rivoglitazone at 20 uM after 2 hrs by radio-HPLC/LC-MS/MS analysis in presence of NADPH-generating system/SAM. Format: ADME, Macaca fascicularis. The essentials: (§2)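 Pooled male liver microsomes (1 mg/ml protein; rat from 94 Sprague-Dawley, monkey from 8 cynomolgus, human from 23 donors) were incubated with [¹⁴C]rivoglitazone (20 μM). Buffer: 10 mM potassium phosphate (pH 7.4). Cofactors: NADPH-generating system (2 mM NADP⁺, 20 mM G6P, 2 U/ml G6PDH, 10 mM MgCl₂), with or without 2 mM SAM. Incubation 2 h at 37°C with shaking; controls lacked NADPH system and SAM alone. Acetonitrile stop, radio-HPLC plus LC-MS.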

Data set [18] concerns Liver microsome. Description: Drug level in Sprague-Dawley rat liver microsomes treated with [14C]-rivoglitazone at 20 uM after 2 hrs by radio-HPLC/LC-MS/MS analysis in presence of NADPH-generating system/SAM. Format: ADME. In short, it runs like this:
as §2

Data set [19] concerns Liver microsome. Description: Drug level in human liver microsomes treated with [14C]-rivoglitazone at 20 uM after 2 hrs by radio-HPLC/LC-MS/MS analysis in presence of NADPH-generating system/SAM. Type of data set: ADME. The essentials:
as §2

The subject of data set [20] is Hepatocyte. Description: Drug level in human hepatocytes treated with [14C]-rivoglitazone at 30 uM after 3 hrs by radio-HPLC/LC-MS/MS analysis in presence of NADPH-generating system/SAM. Type of data set: ADME, cell-based.
For data set [21], the system named is Hepatocyte. Description: Drug level in rat hepatocytes treated with [14C]-rivoglitazone at 30 uM after 3 hrs by radio-HPLC/LC-MS/MS analysis in presence of NADPH-generating system/SAM. Type of data set: ADME, cell-based.

With `COc1ccc2nc(COc3ccc(CC(SC(=O)N[C@@H]4O[C@H](C(=O)O)[C@@H](O)[C@H](O)[C@H]4O)C(=O)O)cc3)n(C)c2c1` (stereo not given in full), the Drug metabolism result (in [1]; in [2]; in data set [3]; in the data set on Liver microsome [4]; with Liver microsome [5]; in the data set on Hepatocyte [6]) was “metabolite_detected” in each case. For the same compound, the Drug metabolism entry (in [7]; in the data set on Hepatocyte [9]) was “metabolite_detected” throughout. Further, the Retention_time in data set [8] amounted to 17.3 min.
In the case of `Cn1c(COc2ccc(CC3SC(=O)NC3=O)cc2)nc2ccc(OS(=O)(=O)O)cc21` (stereo not given), the Drug metabolism entry (with Hepatocyte [10]; in the data set on Hepatocyte [11]; in data set [12]) was “metabolite_detected” in each case. This compound came in with a Retention_time in [8] of 18.9 min.
For the compound `COc1ccc2nc(COc3ccc(CC(SSCC(N)C(=O)O)C(=O)O)cc3)n(C)c2c1` (stereo not given), the Drug metabolism entry with Hepatocyte [11] is “metabolite_detected”. In [8], the Retention_time turned out to be 17.1 min.
With `COc1ccc2nc(COc3ccc(CC(SC)C(=O)O)cc3)n(C)c2c1` (stereo not given), the Drug metabolism entry (with Liver microsome [13]; in [14]; with Liver microsome [15]) was “metabolite_detected” in each case. Moreover, the Retention_time in data set [8] is on record as 24.2 min.
With `COc1ccc2nc(COc3ccc(CC(SC)C(N)=O)cc3)n(C)c2c1` (stereo not given), the Drug metabolism entry (in data set [16]; in data set [17]; in the data set on Liver microsome [18]; in the data set with Liver microsome [19]; in the data set on Hepatocyte [20]; in the data set on Hepatocyte [21]) was “metabolite_detected” throughout. Moreover, the Retention_time in [8] is listed as 20.4 min.
Turning to `COc1ccc2nc(COc3ccc(CC4SC(=O)N([C@@H]5O[C@H](C(=O)O)[C@@H](O)[C@H](O)[C@H]5O)C4=O)cc3)n(C)c2c1` (stereo not given in full), the Drug metabolism entry (in data set [1]; in data set [2]; in data set [3]; with Liver microsome [4]; in the data set on Liver microsome [5]; in the data set with Hepatocyte [6]) was “metabolite_detected” each time. For the same compound, the Drug metabolism result (in data set [7]; with Hepatocyte [9]) was “metabolite_detected” throughout. Further, the Retention_time in [8] worked out at 19.8 min.
